Sampled rows, rich in hits. Any-hit rate of the full collection: about 1.2%.
RAD54 inh: RAD54 (human) branch migration inhibition; Q92698; RAD54 Holliday junction branch migration, FAM/BHQ fluorescence; inhibition, % at 10.4 µM; actives 0.14% (n = 360,000); AID 602329;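 active means mean normalized replicate activity at least 40 and at least half of replicates scoring 40 or more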;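 further: 0% = median of neutral control wells and 100% = median of positive control wells; inhibitors cause a drop in the FAM fluorescence signal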
MLL AF4-AF9 inh: inhibitors of human MLL-AF4/AF9 interaction; inhibition, % at 10 µM; P42568; actives 0.47% (n = 350,000); AlphaScreen, biotin-AF4 peptide binding to FLAG-AF9;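 active means every replicate reaching a set inhibition limit, whatever the replicate mean, cut at about 25% in these data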;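 further: 0% = plate neutral control median and 100% = total signal loss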
NSD2 inh: NSD2 (human) methyltransferase inhibition | NSD2 peptide methylation, AlphaScreen, 120 min | inhibition, % at 12.5 µM | actives 0.54% (n = 310,000); in the data active means inhibition above about 50%
N-glyco inh: blocks N-linked glycosylation in D54 reporter cells. actives 0.23% (n = 360,000). reporter increase, % at 12.5 µM. D54 ERlucT glycosylation luciferase reporter, 24 h; percent of 100 nM tunicamycin response;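 active means mean luciferase reporter signal, scaled so untreated is 0 and the glycosylation-blocking control 100, at or above a set limit in every replicate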;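 further: luciferase carries N-glycosylation sites so blocking glycosylation raises the light; 0% = median of neutral control wells and 100% = median of 100 nM tunicamycin wells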
RAD52 inh: RAD52 (human) annealing inhibition; inhibition, % at 18.7 µM; recombinant RAD52 DNA annealing, FRET fluorescence; AID 651710; actives 0.46% (n = 360,000); P43351;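 active means every replicate showing at least 50% inhibition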
Target sequence (P43351 whole entry, looked up): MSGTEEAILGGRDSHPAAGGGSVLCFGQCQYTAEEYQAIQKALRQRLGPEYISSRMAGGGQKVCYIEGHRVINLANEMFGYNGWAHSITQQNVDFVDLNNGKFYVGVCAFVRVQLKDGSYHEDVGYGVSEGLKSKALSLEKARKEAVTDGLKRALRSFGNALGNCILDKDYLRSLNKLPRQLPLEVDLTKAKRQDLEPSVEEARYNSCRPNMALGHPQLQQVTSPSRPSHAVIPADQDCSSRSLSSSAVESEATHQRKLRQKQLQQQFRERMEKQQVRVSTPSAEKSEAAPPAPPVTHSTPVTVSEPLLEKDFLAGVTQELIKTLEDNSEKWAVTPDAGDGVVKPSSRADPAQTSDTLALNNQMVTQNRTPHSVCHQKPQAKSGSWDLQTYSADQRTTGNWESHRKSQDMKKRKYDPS
FN deposit inh: fibronectin deposition inhibition. AH1F fibroblasts, Alexa488-fibronectin deposition fluorescence, overnight. inhibition, % at 12.6 µM. actives 0.086% (n = 350,000). AID 743247;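 active means mean inhibition across replicates of 30% or more, regardless of how many single replicates reach that level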;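 further: positive control wells lacked labelled fibronectin entirely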
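Measured by – fluorescence 485/525 nm · System – AH1F fibroblast monolayer, labelled fibronectin deposition · Amount – 10000 cells per well · Buffer or medium – serum-reduced DMEM (2% serum) · Doses – single dose, pinned · Also added – fluorescent fibronectin at 24 nM final · Schedule – 1 h cell attachment, overnight exposure to compound and label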
Alpha artifact: counter-screen for NSD2 inhibitors: AlphaScreen artifacts. shares compounds with NSD2 inh. AC35, µM (highest dose often 10 µM), for the others: top-dose activity change, negative = signal loss. AlphaScreen artifact counterscreen, preloaded methylated H4 peptide. actives 9.4% (n = 1,500); call rule not given here
* hit, by the source's call; i = inactive; · = no result shown.

SMILES	RAD54 inh	MLL AF4-AF9 inh	NSD2 inh	N-glyco inh	RAD52 inh	FN deposit inh	Alpha artifact
COc1ccc(CCC(=O)NCCOc2ccccc2Cl)cc1	·	-14	124*	-1	-2	0	-2%
Cc1cccc(-n2nnnc2SCC(=O)NCC2(N3CCOCC3)CCCCC2)c1C	-5	1	2	-7	-25	2	·
CCOC(=O)c1ccc(NC2=CC(=O)C(=O)c3ccccc32)cc1	·	·	26	0	·	·	·
COCCNCC(O)CON=C1c2ccccc2-c2ccccc21 (centres undefined)	·	1	0	4	-13	-1	·
CN(C1=C(NC(=O)c2ccccc2)C(=O)c2ccccc2C1=O)C1CCS(=O)(=O)C1 (centres undefined)	·	9	109*	3	-23	-8	-3%
O=C(CSc1nc(-c2ccccc2)c(-c2ccccc2)o1)N1CCCCC1	-2	1	69*	-11	-4	-6	-5%
Cc1ccc(C(=O)C2CCN(S(=O)(=O)c3ccc(C(=O)O)cc3)CC2)cc1	-19	0	66*	3	-22	0	-5%
C/C(=N\N1CCN(C2c3ccccc3-c3ccccc32)CC1)c1cccnc1	2	·	2	-1	·	·	·
C=CCNCC(=O)N1N=C(c2ccc3ccccc3c2)CC1c1ccc(OC)cc1 (centres undefined)	·	20	-2	-2	25	8	·
O=C(COc1ccccc1)N/N=C/c1sc(=O)n(Cc2cccc(C(=O)O)c2)c1Cl	·	3	62*	0	-132	-5	-3%
CN(C)c1ccc(CNC(=O)C2(C)Cc3c(-c4ccc(N(C)C)cc4)ccnc3O2)cc1 (centres undefined)	3	17	9	-2	-21	3	·
CCN(CC)CCNC(=O)c1c(C)[nH]c(/C=C2\C(=O)Nc3ccc(F)cc32)c1C	·	·	50*	·	·	·	-14%
COCC(=O)N1CC(=O)N2[C@H](CO)[C@@H](c3ccc(C#Cc4cccc(OC)c4)cc3)[C@@H]2C1	·	-4	·	·	0	·	·
Cc1ccc2c(c1)[C@H]1[C@H](CO2)[C@H](c2ccccc2)[C@]2(C)C(=O)Nc3ccc(F)cc3C(=O)N12	-14	-1	·	14	-2	17	·
O=C(C[C@H]1CC[C@H]2[C@@H](COC[C@H](O)CN2Cc2cccc(F)c2)O1)NCCc1ccncc1	1	0	·	·	0	-13	·
COc1ccccc1NC(=O)c1ccc(-n2cccn2)nc1	1	·	118*	1	·	·	2%
N#Cc1nc(COc2ccccc2Cl)oc1N1CCCCCC1	4	9	·	-3	-6	-3	·
COc1ccc(CCCc2n[nH]c(=S)n2C)cc1C	10	-7	52*	4	-10	·	-2%
O=C(CCCN1C(=O)/C(=C/c2ccccc2)SC1=S)Nc1ccc(C(=O)O)c(O)c1	0	5	55*	3	-5	-1	-7%
COc1cc(/C=C/[N+](=O)[O-])ccc1OCc1cccc(C(=O)O)c1	·	·	82*	·	·	·	-18%
COc1cc(C(=O)NC(C)c2ccc3ccccc3c2)cc(Cl)c1O (centres undefined)	-2	-3	74*	0	-6	10	-2%
Oc1cccc(/C=N/NC(=S)Nc2cccnc2)c1O	·	·	79*	-3	·	·	-6%
O=C(C[C@@H]1C[C@@H]2c3cc(NC(=O)NC4CCCC4)ccc3O[C@@H]2[C@@H](CO)O1)NCc1ccc(-c2ccccc2)cc1	9	1	·	·	-4	6	·
CCc1ccc2cccc3c2c1N=CN3C	-6	6	112*	8	-18	10	0%
Cc1ccc(S(=O)(=O)Nc2ccc3c(c2)C(=O)N([C@@H](C)CO)C[C@H](C)[C@H](CN(C)Cc2ccc4c(c2)OCO4)OCCCC[C@H](C)O3)cc1	-23	7	·	·	-10	·	·
SMILES	RAD54 inh	MLL AF4-AF9 inh	NSD2 inh	N-glyco inh	RAD52 inh	FN deposit inh	Alpha artifact
Cc1ccccc1CC(=O)N1CCN(C(=O)c2ccco2)CC1	2	-4	32	0	-5	-1	·
COc1ccccc1C(=O)NC1=NCCS1	·	·	1	·	·	·	·
O=C(NCc1ccco1)Nc1cccc([N+](=O)[O-])c1	6	6	52*	0	5	0	-1%
COc1ccc2ccccc2c1C1CC(=O)N2CN(C)CSC2=C1C#N (centres undefined)	-3	·	89*	4	-9	3	-7%
O=C(NC1=NCCS1)c1ccccc1Cl	-4	3	-2	5	-8	3	·
COc1ccc2c(c1)Cc1sc(NC(=O)c3cccs3)nc1-2	-5	·	78*	-2	·	·	-2%
CCOC(=O)c1c(CCl)nc2ccccc2c1-c1ccccc1	·	-15	5	-1	-20	9	·
Nc1cccc2c(O)cc(S(=O)(=O)O)cc12	-34	·	·	1	·	·	·
Cc1cc(=O)cc(C)n1-c1ccc(O)cc1	·	-1	71*	0	-2	-7	-2%
O=c1oc2ccccc2n1CCn1c2ccccc2c2nc3ccccc3nc21	0	·	-1	1	·	·	·
COc1ccc2c(c1)OC[C@H]1[C@H]2N2C(=O)c3cc(OC)ccc3NC(=O)[C@@]2(C)[C@H]1c1ccccc1	3	·	·	24	-15	12	·
COCCCNC(=O)c1cc2c(=O)n(C)c3ccccc3c2n1C	14	1	·	15	-21	7	·
CNCCC1Sc2ccccc2Oc2ccccc21 (centres undefined)	4	1	100*	-1	3	-2	3%
Cc1cc(C)c(NC(=O)C2CC(=O)N(c3ccc4c(c3)OCCO4)C2)c(C)c1 (centres undefined)	-5	·	106*	0	·	-2	-4%
O=C(c1cccnc1)N1C[C@H]2[C@@H](c3ccccc31)[C@H](CO)N2CC1CCCCC1	-3	2	·	·	4	·	·
O=C(CN1CCC(NC(=O)C2CCCCC2)CC1)Nc1ccccc1	12	-2	3	1	-7	-1	·
CCOC(=O)N1CCN(C(=S)NCCOC)CC1	12	·	69*	-1	·	0	1%
